Screening results (PubChem BioAssay)
The list is not random: actives were taken first. Their share in the collection is about 1.9%.
NadD inh: blocks S. aureus nicotinate mononucleotide adenylyltransferase | 360,000 tested, 0.78% active | inhibition, % at 20 µM | purified NadD enzyme, colorimetric absorbance read-out | AID 602399; in the data active = inhibition above about 26%
TbMetRS inhib: Trypanosoma brucei MetRS inhibition. inhibition, % at 11.9 µM. purified T. brucei MetRS, ATP depletion, Kinase-Glo luminescence. 360,000 tested, 0.4% active. AID 624268;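 active = inhibition above a per-plate cutoff of the control wells' mean inhibition plus 3 SD, cut at about 5.5% in these data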
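Dosing: 11.9 µM compound single dose, 0.9% DMSO; Assay system: purified T. brucei MetRS enzyme; Measured by: Kinase-Glo luciferase luminescence reporting remaining unconsumed ATP; Schedule: 15 min plus 2 h at 25 °C.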
DSG3 Ab inh: blocks pemphigus antibody binding to human desmoglein-3; P32926; DSG3-coupled beads, scFv-anti-DSG3-GFP binding, flow cytometry; active compounds read low; binding (percent of control), % at 10 µM; 310,000 tested, 0.48% active;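 active = binding more than 3 SD below its plate's average and above zero; inconclusive = below that plate limit but binding exactly zero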;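 note: hits lower antibody fragment binding to DSG3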
Rce1 inh: blocks yeast Ras-converting enzyme | Q03530 | yeast membranes, quenched prenylated peptide cleavage fluorescence | calls only | 290,000 tested, 0.27% active | AID 2563;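 active = fall in fluorescence gain of 50% or more versus controls, with final raw signal at or below 3038400; inconclusive = same 50% fall but final raw signal above 3038400; inactive = fall in fluorescence gain under 50%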
Target sequence (Q03530 whole entry, looked up): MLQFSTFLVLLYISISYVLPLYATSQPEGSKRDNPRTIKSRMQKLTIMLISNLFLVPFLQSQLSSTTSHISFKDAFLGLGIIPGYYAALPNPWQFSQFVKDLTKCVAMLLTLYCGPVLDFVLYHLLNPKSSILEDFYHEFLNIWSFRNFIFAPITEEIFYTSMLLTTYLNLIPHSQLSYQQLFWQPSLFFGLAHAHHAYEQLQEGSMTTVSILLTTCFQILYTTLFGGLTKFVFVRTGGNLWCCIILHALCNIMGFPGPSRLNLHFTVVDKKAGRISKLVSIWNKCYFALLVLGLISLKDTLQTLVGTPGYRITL
HCV core dimer: HCV core protein dimerization inhibition; inhibition, % at 5 µM; AID 1899; TR-FRET GST/Flag-core106 dimerization, 1536-well; 300,000 tested, 0.33% active;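 active = inhibition above the mean of all tested compounds plus 3 SD, set per screening campaign, cut at about 45% in these data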
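Material: GST/Flag-tagged HCV core106 proteins. Incubation: 4 h, 22.5 °C incubation. Read-out basis: inhibition (%) from 671 over 617 nm ratio. Measured by: TR-FRET, excitation 340 nm, emission 617 and 671 nm.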
Tb MetRS conf: Trypanosoma brucei MetRS inhibition confirmed; shares compounds with TbMetRS inhib; T. brucei MetRS enzyme, luminescence (ATP depletion); inhibition, % at 11.9 µM; 1,400 tested, 93% active; in the data active = inhibition above about 7%
Jurkat cytotox: kills Jurkat cells in T. brucei MetRS counterscreen; shares compounds with TbMetRS inhib; Jurkat cells viability, ATP luminescence; inhibition, % at 8.3 µM; 1,400 tested, 12% active; AID 624413; in the data active = inhibition above about 15%
Tb MetRS inh FP: T. brucei MetRS inhibition, orthogonal assay; shares compounds with TbMetRS inhib; purified T. brucei MetRS, fluorescence polarization; inhibition, % at 11.9 µM; 1,400 tested, 44% active; in the data active = inhibition above about 17%
Large screens that a line does not name were inactive (follow-up assays come after a bar, where shown).

C=CCN(C(=O)CCc1ccccc1OC)c1nc(-c2ccc(S(C)(=O)=O)cc2)cs1	none
COc1cccc(NC(=O)CSCC(=O)Nc2ccccc2)c1	TbMetRS inhib 6.1 (no result: DSG3 Ab inh) | Tb MetRS conf 18 | Jurkat cytotox inactive | Tb MetRS inh FP inactive
O=C(Nc1cccc(/C=C/c2ccccn2)c1)c1ccc(-n2cncn2)c([N+](=O)[O-])c1	TbMetRS inhib 23 | Tb MetRS conf 62 | Jurkat cytotox 22 | Tb MetRS inh FP 55
COc1ccccc1-c1nnc(SC(C(=O)c2c[nH]c3ccccc23)c2ccccc2)n1C (configuration not stated)	TbMetRS inhib 13.4 | Tb MetRS conf 35.3 | Jurkat cytotox inactive | Tb MetRS inh FP inactive
CC1=C(C(=O)Nc2ccccc2)C(c2ccco2)C(C#N)=C(SCC(=O)Nc2cccc(C)c2C)N1 (configuration not stated)	none
CCCn1c(NCc2cc(OC)ccc2OC)nc2ccccc21	TbMetRS inhib 11.2 | Tb MetRS conf 19.9 | Jurkat cytotox inactive | Tb MetRS inh FP inactive
Cn1nccc1-c1coc2c(C(=O)N3CCOCC3)cccc12	TbMetRS inhib 7.6 (no result: DSG3 Ab inh, Rce1 inh, HCV core dimer) | Tb MetRS conf inactive | Jurkat cytotox inactive | Tb MetRS inh FP inactive
O=C(NCc1nc2ccccc2[nH]1)C1=C[C@H](c2ccc(C(F)(F)F)cc2)C[C@H](OCc2ccc(CO)cc2)O1	TbMetRS inhib 18.1 | Tb MetRS conf 48.5 | Jurkat cytotox inactive | Tb MetRS inh FP 30.1
N#Cc1c(-c2cccc(Br)c2)cc(-c2ccco2)[nH]c1=O	none
O=c1c2cc(Cl)ccc2[nH]c(=S)n1Cc1ccccn1	TbMetRS inhib 6.8 | Tb MetRS conf 15.8 | Jurkat cytotox inactive | Tb MetRS inh FP inactive
O=C(Nc1ccc(C(=O)O)cc1)/C(=C\C=C\c1ccccc1)NC(=O)c1ccc(Br)cc1	TbMetRS inhib 21 | Tb MetRS conf 40 | Jurkat cytotox inactive | Tb MetRS inh FP 39
O=C(NCCNc1ccc([N+](=O)[O-])cc1)c1ccccc1Cl	none (no result: Rce1 inh, HCV core dimer)
C#CCN(C)CCCOc1ccc(Cl)cc1Cl	TbMetRS inhib 7.3 | Tb MetRS conf 18.2 | Jurkat cytotox inactive | Tb MetRS inh FP inactive
O=C(NCc1cccc(Cl)c1)c1ccc2c(c1)SC1=NS(=O)(=O)CCN12	TbMetRS inhib 6.1 | Tb MetRS conf 15.0 | Jurkat cytotox inactive | Tb MetRS inh FP inactive
COc1ccc(OC)c(C2=NS(=O)(=O)N(C)C(C(=O)Nc3cccc(C(C)=O)c3)=C2)c1	none
COc1cc(/C=C/C(=O)OCc2cn3cc(Cl)ccc3n2)ccc1O	none
COc1cccc(-c2cnc(C(O)c3ccc(F)c(F)c3)[nH]2)c1 (configuration not stated)	none (no result: DSG3 Ab inh, Rce1 inh, HCV core dimer)
COc1nc(C#N)nc(N(C)C)n1	none
Cc1ccccc1N1CC(=O)N(c2ccccc2C)CC1=O	none
CCN(CC(=O)Nc1ccc(OC)cc1)C(=O)c1ccc2c(c1)NC(=O)C(C)S2 (configuration not stated)	TbMetRS inhib 18 | Tb MetRS conf 48 | Jurkat cytotox inactive | Tb MetRS inh FP 24
O=C1CC(N(CCc2ccccc2)C(=S)Nc2ccccc2)C(=O)N1c1ccc(Br)cc1 (configuration not stated)	TbMetRS inhib 97 | Tb MetRS conf 99 | Jurkat cytotox inactive | Tb MetRS inh FP 130
CCOC(=O)C1=C(N)n2c(s/c(=C\c3ccncc3)c2=O)=C(C(=O)OCC)C1c1ccncc1 (configuration not stated)	none
O=[N+]([O-])c1ccc(NCCNc2ccc(Cl)nn2)cc1	TbMetRS inhib 11 (no result: Rce1 inh) | Tb MetRS conf 18 | Jurkat cytotox inactive | Tb MetRS inh FP inactive
O=C(NN1C(=O)/C(=C/c2ccc(O)cc2)SC1=S)c1cccc(O)c1	TbMetRS inhib 6.7 | Tb MetRS conf 14 | Jurkat cytotox inactive | Tb MetRS inh FP 24
CC(=O)Oc1ccc(/C=C(\NC(=O)c2cccc(Br)c2)C(=O)Nc2ccc(C(=O)O)cc2)cc1	TbMetRS inhib 6.2 | Tb MetRS conf 12 | Jurkat cytotox inactive | Tb MetRS inh FP inactive
Cc1cnc(C(=O)OCC(=O)Nc2ccc3c(c2)OCCO3)cn1	none (no result: DSG3 Ab inh, Rce1 inh, HCV core dimer)
CCOCCCNc1ncnc2c1[nH]c1ccccc12	TbMetRS inhib 55 (no result: DSG3 Ab inh) | Tb MetRS conf 76 | Jurkat cytotox inactive | Tb MetRS inh FP 52
O=C(NCc1cccc(Cl)c1)c1cnn2c1NC(c1ccco1)CC2C(F)(F)F (configuration not stated)	TbMetRS inhib 10.4 | Tb MetRS conf 22.6 | Jurkat cytotox inactive | Tb MetRS inh FP inactive
CCCNS(=O)(=O)c1ccc(Oc2ncc(C(F)(F)F)cc2Cl)cc1	none (no result: DSG3 Ab inh)
COc1cccc(NC(=O)C(C#N)Cc2ccncc2)c1 (configuration not stated)	TbMetRS inhib 16.4 | Tb MetRS conf inactive | Jurkat cytotox inactive | Tb MetRS inh FP inactive
O=C(O)CCCCCn1c(SCC(=O)c2ccc(O)c(O)c2)nc2ccsc2c1=O	TbMetRS inhib 6.2 | Tb MetRS conf 13.7 | Jurkat cytotox inactive | Tb MetRS inh FP 35.5
O=C(CCc1nc2ccccc2c(=O)[nH]1)OCCOc1ccc(Cl)cc1	TbMetRS inhib 16.2 | Tb MetRS conf 30.1 | Jurkat cytotox inactive | Tb MetRS inh FP 18.7
O=C(Nc1cccc(NC(=O)c2cccnc2)c1)c1cccnc1	none
Cc1nn(-c2ccccc2)c(C)c1/C=N/NC(=O)c1cc(-c2ccc(Cl)s2)[nH]n1	none
CCC1CCCN1Cn1cnc2c([nH]c3ccc(Cl)cc32)c1=O (configuration not stated)	TbMetRS inhib 5.8 | Tb MetRS conf 17.9 | Jurkat cytotox inactive | Tb MetRS inh FP inactive
COc1cccc(C2c3[nH]c4ccccc4c3C[C@H]3C(=O)N(C4CC4)CC(=O)N23)c1 (some centres not stated)	TbMetRS inhib 15.9 | Tb MetRS conf 29.9 | Jurkat cytotox inactive | Tb MetRS inh FP 21.7
CCOc1cccc(=O)c2c(C)n(Cc3ccco3)c(C)c12	none
O=C(CSc1nc2ccccc2[nH]1)NCCc1ccc(Cl)cc1	TbMetRS inhib 32.3 | Tb MetRS conf 37.2 | Jurkat cytotox inactive | Tb MetRS inh FP 17.2
Cc1cccc(NC(=O)Cn2c(/C=C/c3ccccc3)nc3ccccc32)c1	TbMetRS inhib 10 | Tb MetRS conf 19 | Jurkat cytotox inactive | Tb MetRS inh FP inactive
Fc1ccc(Nc2nc(N/N=C/c3ccco3)nc(N3CCCCC3)n2)cc1	none
CC1CN(C(=O)COC(=O)CSc2ccc(C(N)=O)cc2[N+](=O)[O-])CC(C)O1 (configuration not stated)	none
CCn1cc(C(=O)O)c(=O)c2cc(F)c(N3CCN(C)CC3)cc21	none
COc1ccccc1C(=O)Nc1ccc(NC(=O)C2CCCCC2)nc1	none
